Results on 15 compounds are retold here after ChEMBL document CHEMBL2146369, “Oxazolo[3,2-a]pyridine. A new structural scaffold for the reversal of multi-drug resistance in Leishmania” (Bioorg Med Chem Lett, 2012).

For assay [1], the system named is Leishmania tropica. Briefly: Potentiation of daunomycin-induced antileishmanial activity against promastigotes of multidrug-resistant Leishmania tropica assessed as fold decrease in daunomycin IC50 at 6 uM after 72 hrs by MTT assay. The format is functional. The essentials:
(§1)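 MDR L. tropica promastigotes given increasing DNM or miltefosine concentrations, with or without 6 µM modulator, for 72 h at 28 °C. Viability measured by MTT absorbance at 540 nm. IC50 taken for each condition. Reversal index is drug IC50 without modulator divided by IC50 with it. Three independent experiments.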
For orientation: Tetrazolium dyes change colour on reduction, which living cells bring about.

Another assay relates to THP-1. The assay can be described thus: Cytotoxicity against PMA-stimulated human THP1 cells after 72 hrs by MTT assay. The note with it: THP-1, 72 h. The format is cell-based. The essentials:
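THP-1 cells grown at 37 °C, 5% CO2 in RPMI-1640 with 10% iFBS, […], penicillin and streptomycin. Differentiated to macrophages with 20 ng/mL PMA for 48 h, then 24 h in fresh medium. MTT viability assay run as for parasites but incubated at 37 °C. IC50 determined.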

The test system of assay [2] is Leishmania tropica. Briefly: Potentiation of miltefosine-induced antileishmanial activity against promastigotes of multidrug-resistant Leishmania tropica assessed as fold decrease in miltefosine IC50 at 6 uM after 72 hrs by MTT assay. The format is functional. The essentials: as §1
Assay [3] concerns Leishmania tropica. Briefly: Potentiation of daunomycin-induced antileishmanial activity against promastigotes of multidrug-resistant Leishmania tropica at 3 to 8 uM after 72 hrs by MTT assay. It counts as functional, organism-based.
The test system of assay [4] is Leishmania tropica. Briefly: Antileishmanial activity against promastigotes of wild type Leishmania tropica LRC after 72 hrs by MTT assay. It counts as functional, organism-based. In short, it runs like this:
(§2)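 Promastigotes of wild-type L. tropica LRC clone or DNM-selected MDR line (kept in 150 µM DNM or 30 µM MLF), grown at 28 °C in modified RPMI 1640 with 20% heat-inactivated FBS. Exposed to compounds without DNM for 72 h at 28 °C. Viability read by MTT absorbance at 540 nm, expressed relative to untreated parasites.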

Assay [5] has as its system Leishmania tropica. Briefly: Resistance ratio of IC50 for multidrug-resistant Leishmania tropica and IC50 for wild type Leishmania tropica LRC. It counts as functional. The essentials: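 DNM-selected MDR and parental wild-type L. tropica promastigotes treated with increasing drug concentrations for 72 h at 28 °C. Viability read by MTT at 540 nm. Ratio of MDR IC50 to parental IC50 calculated.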

For assay [6], the system named is Leishmania tropica. The assay can be described thus: Antileishmanial activity against promastigotes of multidrug-resistant Leishmania tropica after 72 hrs by MTT assay. The format is functional, organism-based. The essentials:
as §2

pIC50: −log10 of the molar value. Calls of active or inactive are those of the source. The rule behind the calls is not given here.

As for `COC(=O)C1=C(C)N2C[C@H](C)O[C@@]2(C)[C@@H](C(=O)OC)[C@@H]1c1cccc(Cl)c1`, the “fold change (FC)” value in the assay on Leishmania tropica [1] is over 6. Besides, the negative logarithm of the IC50 (pIC50) (commonly the negative decadic logarithm of the IC50, by convention in mol/L) in the assay with THP-1 was under 3.40.

In the case of `COC(=O)C1=C(C)N2C[C@@H](C)O[C@]2(C)[C@H](C(=O)OC(C)(C)C)[C@H]1c1cccc(Cl)c1`, the “fold change (FC)” value with Leishmania tropica [2] is listed as 8.7. Besides, the pIC50 in the assay with THP-1 is under 3.40.

Consider `CC(=O)O[C@H]1C[C@](C)(O)[C@]23OC(C)(C)[C@H](C[C@H](OC(=O)c4ccco4)[C@]2(C)[C@H]1OC(C)=O)[C@H]3OC(=O)c1ccco1`, for which the “fold change (FC)” value with Leishmania tropica [2] is given as 6; in the assay with Leishmania tropica [1], 4.7.

For the compound `COC(=O)C1=C(C)N2CCO[C@@]2(C)[C@@H](C(=O)OC)[C@@H]1c1ccco1` (racemic), the negative-log IC50 (pIC50) in the assay with THP-1 is under 3.40.

The compound `COC(=O)C1=C(C)N2CCO[C@@]2(C)[C@@H](CO)[C@@H]1c1cccc([N+](=O)[O-])c1` (racemic) showed a pIC50 in the assay on THP-1 of under 3.40.

For `COC(=O)C1=C(C)N2CCO[C@@]2(C)[C@@H](C(=O)OC)[C@@H]1c1cccc([N+](=O)[O-])c1` (racemic), the “fold change (FC)” value with Leishmania tropica [2] is on record as 3.4; with Leishmania tropica [1], 3.9. In addition, the result in the assay with Leishmania tropica [3] was Active. Moreover, the negative-log IC50 (pIC50) in the assay on THP-1 was under 3.40.

As for `COC(=O)C1=C(C)N2CCO[C@@]2(C)[C@@H](C(=O)OCc2ccccc2)[C@@H]1c1cccc([N+](=O)[O-])c1` (racemic), the pIC50 with THP-1 is under 3.40.

In the case of `COC(=O)C1=C(C)N2CCO[C@@]2(C)[C@@H](C(=O)OCc2ccccc2)[C@@H]1c1cccc(Cl)c1` (racemic), in the assay with THP-1, the pIC50 is under 3.40.

For the compound `COC(=O)C1=C(C)N2C(=O)[C@H](C)O[C@@]2(C)[C@@H](C(=O)OC)[C@@H]1c1cccc(Cl)c1` (racemic), the pIC50 in the assay with THP-1 was under 3.40.

Turning to `COC(=O)C1=C(C)N2CCO[C@@]2(C)[C@@H](C(=O)OC)[C@@H]1c1ccc[nH]1` (racemic), the “fold change (FC)” value in the assay on Leishmania tropica [2] was 1.9; in the assay with Leishmania tropica [1] it was 1.3. Also, the result with Leishmania tropica [3] was Active. Moreover, the pIC50 in the assay with THP-1 was under 3.40.

Turning to `COC(=O)C1=C(C)N2CCS[C@@]2(C)[C@@H](C(=O)OC)[C@@H]1c1cccc(Cl)c1` (racemic), the “fold change (FC)” value is on record as 3.5 with Leishmania tropica [2] and 2.2 in the assay with Leishmania tropica [1]. Further, the outcome in the assay with Leishmania tropica [3] was Active. The compound further had a pIC50 in the assay on THP-1 of under 3.40.

For `COC(=O)C1=C(C)N2CCCO[C@@]2(C)[C@@H](C(=O)OC)[C@@H]1c1cccc(Cl)c1` (racemic), the “fold change (FC)” value with Leishmania tropica [2] turned out to be 1.5; in the assay with Leishmania tropica [1] it was 3.2. For the same compound, the result with Leishmania tropica [3] was Active. Besides, the negative-log IC50 (pIC50) with THP-1 was under 3.40.

For `C=CCOC(=O)[C@H]1[C@H](c2cccc(Cl)c2)C(C(=O)OC)=C(C)N2CCO[C@@]12C` (racemic), the “fold change (FC)” value with Leishmania tropica [1] is listed as over 5.

As for `COc1cccc2c1C(=O)c1c(O)c3c(c(O)c1C2=O)C[C@@](O)(C(C)=O)C[C@@H]3O[C@H]1C[C@H](N)[C@H](O)[C@H](C)O1` [DAUNORUBICIN], the negative logarithm of the IC50 (pIC50) with Leishmania tropica [4] is 5.55; in the assay on Leishmania tropica [6] it was 3.75; in the assay with THP-1 it was 4.57. For the same compound, the “Ratio IC50” value with Leishmania tropica [5] was determined as 64.

In the case of `CCCCCCCCCCCCCCCCOP(=O)([O-])OCC[N+](C)(C)C` [MILTEFOSINE], the results for the negative-log IC50 (pIC50) with Leishmania tropica [4], in the assay with Leishmania tropica [6] and with THP-1 were 4.96, 3.62 and 5.15, respectively. The “Ratio IC50” value in the assay on Leishmania tropica [5] is reported as 22.
